# In publication PMC3401475 (Nucleic Acids Research, 2012):
# How the values were obtained:
# (CCUG)10 RNA = test: SPR binding to
# Procedure, shortened: (§1)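 Streptavidin coupled to both flow cells of a CM5 dextran chip after EDC/NHS activation. 5'-Biotin RNA captured at 200–1000 RU; reference cell biotin-blocked. Compound concentrations flowed in HBS-N (0.01 M HEPES, 0.15 M NaCl, pH 7.4) […]. Dissociation ≥200 s, then 0.5 or 1 M NaCl regeneration. Duplicate injections, buffer-blank subtracted. Global 1:1 Langmuir fit. KD averaged over two chips with different RNA densities. t1/2 = ln2/koff.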
# (CUG)10 RNA = test: SPR binding to
# Procedure, shortened: as §1
# [1] = Relative fluorescence quantum yield; format: physicochemical; conditions: in methanol, excitation 362 nm
# human fibroblast cells = test: MTT cell viability, human fibroblasts; format: cell-based; conditions: at concentrations up to 500 µM
# C2C12 mouse myoblasts = test: MTT cell toxicity, mouse myoblasts; format: cell-based; conditions: 48 h, all concentrations tested
# Procedure, shortened: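 C2C12 myoblasts in DMEM (10% FBS, 1% penicillin–streptomycin) grown to ~80% confluence at 37°C under CO2. Compound at varying concentrations (up to 1 mM), 48 h, 37°C. MTT in medium added for 4 h at 37°C, then isopropanol solubilisation; absorbance read at 600 nm.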
structure (smiles),measurement,setting,value
"NC[C@@H]1O[C@H](O[C@H]2[C@@H](O)[C@H](O[C@@H]3[C@@H](O)[C@H](N)C[C@H](N)[C@H]3O[C@H]3O[C@H](CN)[C@@H](O)[C@H](O)[C@H]3N)O[C@@H]2CO)[C@H](N)[C@@H](O)[C@@H]1O [Neomycin, Neomycin B]",Residence time t1/2,"(CCUG)10 RNA; (CCUG)10, t1/2 = ln2/kd",4 s
same,Kd,"(CCUG)10 RNA; read-out: Apparent KD, (CCUG)10, HBS-N pH 7.4, average of two titrations",1960 nM
same,Residence time t1/2,"(CUG)10 RNA; (CUG)10, t1/2 = ln2/kd",14 s
same,Kd,"(CUG)10 RNA; read-out: Apparent KD, (CUG)10, HBS-N pH 7.4, average of two titrations",409 nM
"CCc1nc2cc3ccccc3cc2cc1C(=O)O [Compound 2, ethylbenzo[g]quinoline carboxylic acid]",fluorescence quantum yield relative to quinine sulfate,[1],0.64
same,toxicity by MTT assay,human fibroblast cells,no toxicity
same,Apparent KD,"(CUG)10 RNA; (CUG)10, HBS-N pH 7.4, average of two titrations",complete lack of binding
CO[C@@]12[C@H](COC(N)=O)C3=C(C(=O)C(C)=C(N)C3=O)N1C[C@@H]1N[C@@H]12 [mitomycin C],toxicity by MTT assay,C2C12 mouse myoblasts,significant toxicity
